How the values were obtained:
HEK-293T = assay: Incucyte cell viability with HEK293T; type: toxicity, cell-based; conditions: human, 10 µM, compound concentration 10 uM; further: filed as whole numbers so only -1 and 0 and 1 occur
U2OS = assay: Multiplex assay against U2OS; type: toxicity, cell-based; conditions: human
How it was run: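 At seeding, live cells were stained with Hoechst33342, BioTracker Green Microtubule Cytoskeleton Dye, MitoTracker Red and Annexin V Alexa Fluor 680. After compound addition they were imaged on a CQ1 microscope at 37°C and 5% CO2, and CellPathfinder machine-learning gating sorted them into Hoechst high-intensity objects or normal cells, with normal cells further split into healthy, pyknosed or fragmented nuclei and pyknosed cells into mitotic or apoptotic. Tubulin, mitochondrial-mass and membrane-permeability phenotypes are given as per cents of cells with healthy nuclei.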

[1] = 12 h, 1 µM, compound concentration 1 uM, replicate 1
[2] = 12 h, 1 µM, compound concentration 1 uM, replicate 2
[3] = 12 h, 10 µM, compound concentration 10 uM, replicate 1
[4] = 12 h, 10 µM, compound concentration 10 uM, replicate 2
[5] = 24 h, 1 µM, compound concentration 1 uM, replicate 1
[6] = 24 h, 1 µM, compound concentration 1 uM, replicate 2
[7] = 24 h, 10 µM, compound concentration 10 uM, replicate 1
[8] = 24 h, 10 µM, compound concentration 10 uM, replicate 2
[9] = 48 h, 1 µM, compound concentration 1 uM, replicate 1
[10] = 48 h, 1 µM, compound concentration 1 uM, replicate 2
[11] = 48 h, 10 µM, compound concentration 10 uM, replicate 1
[12] = 48 h, 10 µM, compound concentration 10 uM, replicate 2

In the case of CC(C)N1CCC(C)(C)c2cc(C#Cc3ccc(C(=O)O)cc3)ccc21, the “Growth Rate” value (HEK-293T; 0 h, replicate number 1, timepoint 0 hours) is reported as 1, the “Growth Rate” value (HEK-293T; 0 h, replicate number 2, timepoint 0 hours) is reported as 0 and the “Growth Rate” value (HEK-293T; 6 h, replicate number 1, timepoint 6 hours) is reported as 1. For the same molecule, the “Growth Rate” value (HEK-293T; 12 h, replicate number 1, timepoint 12 hours) was 0, the “Growth Rate” value (HEK-293T; 18 h, replicate number 1, timepoint 18 hours) was 0 and the “Growth Rate” value (HEK-293T; 24 h, replicate number 1, timepoint 24 hours) was 0. The “Population Apoptotic (%)” value (U2OS; [1]) was 30%, the “Population Healthy Nuclei (%)” value (U2OS; [1]) was 74% and the “Population Hoechst High Intensity Objects (%)” value (U2OS; [1]) was 12%. The “Population Membrane Permeable-Phenotype (%)” value (U2OS; [1]) was 3%, the “Population Mitochondria Different-Phenotype (%)” value (U2OS; [1]) was 4% and the “Population Mitotic Cells (%)” value (U2OS; [1]) was 70%. For the same molecule, the “Population Normal (%)” value (U2OS; [1]) was 88%, the “Population Pyknosed Nuclei (%)” value (U2OS; [1]) was 9% and the “Population Tubulin-Different-Phenotype (%)” value (U2OS; [1]) was 21%. For the same molecule, the “Total Cell Count” value (U2OS; [1]) was 125, the “Population Apoptotic (%)” value (U2OS; [2]) was 20% and the “Population Fragmented Nuclei (%)” value (U2OS; [2]) was 16%. The “Population Healthy Nuclei (%)” value (U2OS; [2]) was 75%, the “Population Hoechst High Intensity Objects (%)” value (U2OS; [2]) was 13% and the “Population Membrane Permeable-Phenotype (%)” value (U2OS; [2]) was 6%. For the same molecule, the “Population Mitochondria Different-Phenotype (%)” value (U2OS; [2]) was 15%, the “Population Mitotic Cells (%)” value (U2OS; [2]) was 80% and the “Population Normal (%)” value (U2OS; [2]) was 86%. The “Population Pyknosed Nuclei (%)” value (U2OS; [2]) was 8%, the “Population Tubulin-Different-Phenotype (%)” value (U2OS; [2]) was 20% and the “Total Cell Count” value (U2OS; [2]) was 69. The “Population Apoptotic (%)” value (U2OS; [3]) was 60%, the “Population Fragmented Nuclei (%)” value (U2OS; [3]) was 52% and the “Population Healthy Nuclei (%)” value (U2OS; [3]) was 43%. For the same molecule, the “Population Hoechst High Intensity Objects (%)” value (U2OS; [3]) was 54%, the “Population Membrane Permeable-Phenotype (%)” value (U2OS; [3]) was 8% and the “Population Mitochondria Different-Phenotype (%)” value (U2OS; [3]) was 8%. For the same molecule, the “Population Mitotic Cells (%)” value (U2OS; [3]) was 40%, the “Population Normal (%)” value (U2OS; [3]) was 45% and the “Population Pyknosed Nuclei (%)” value (U2OS; [3]) was 4%. The “Population Tubulin-Different-Phenotype (%)” value (U2OS; [3]) was 13%, the “Total Cell Count” value (U2OS; [3]) was 542 and the “Population Apoptotic (%)” value (U2OS; [4]) was 0%. For the same molecule, the “Population Fragmented Nuclei (%)” value (U2OS; [4]) was 55%, the “Population Healthy Nuclei (%)” value (U2OS; [4]) was 44% and the “Population Hoechst High Intensity Objects (%)” value (U2OS; [4]) was 71%. For the same molecule, the “Population Membrane Permeable-Phenotype (%)” value (U2OS; [4]) was 4%, the “Population Mitochondria Different-Phenotype (%)” value (U2OS; [4]) was 14% and the “Population Mitotic Cells (%)” value (U2OS; [4]) was 0%. For the same molecule, the “Population Normal (%)” value (U2OS; [4]) was 28%, the “Population Pyknosed Nuclei (%)” value (U2OS; [4]) was 0% and the “Population Tubulin-Different-Phenotype (%)” value (U2OS; [4]) was 28%. The “Total Cell Count” value (U2OS; [4]) was 327, the “Population Apoptotic (%)” value (U2OS; [5]) was 54% and the “Population Fragmented Nuclei (%)” value (U2OS; [5]) was 11%. For the same molecule, the “Population Healthy Nuclei (%)” value (U2OS; [5]) was 80%, the “Population Hoechst High Intensity Objects (%)” value (U2OS; [5]) was 7% and the “Population Membrane Permeable-Phenotype (%)” value (U2OS; [5]) was 1%. For the same molecule, the “Population Mitochondria Different-Phenotype (%)” value (U2OS; [5]) was 5%, the “Population Mitotic Cells (%)” value (U2OS; [5]) was 45% and the “Population Normal (%)” value (U2OS; [5]) was 92%. For the same molecule, the “Population Pyknosed Nuclei (%)” value (U2OS; [5]) was 7%, the “Population Tubulin-Different-Phenotype (%)” value (U2OS; [5]) was 12% and the “Total Cell Count” value (U2OS; [5]) was 156. The “Population Apoptotic (%)” value (U2OS; [6]) was 50%, the “Population Fragmented Nuclei (%)” value (U2OS; [6]) was 18% and the “Population Healthy Nuclei (%)” value (U2OS; [6]) was 76%. For the same molecule, the “Population Hoechst High Intensity Objects (%)” value (U2OS; [6]) was 4%, the “Population Membrane Permeable-Phenotype (%)” value (U2OS; [6]) was 3% and the “Population Mitochondria Different-Phenotype (%)” value (U2OS; [6]) was 10%. For the same molecule, the “Population Mitotic Cells (%)” value (U2OS; [6]) was 50%, the “Population Normal (%)” value (U2OS; [6]) was 95% and the “Population Pyknosed Nuclei (%)” value (U2OS; [6]) was 5%. For the same molecule, the “Population Tubulin-Different-Phenotype (%)” value (U2OS; [6]) was 18%, the “Total Cell Count” value (U2OS; [6]) was 81 and the “Population Apoptotic (%)” value (U2OS; [7]) was 70%. The “Population Fragmented Nuclei (%)” value (U2OS; [7]) was 47%, the “Population Healthy Nuclei (%)” value (U2OS; [7]) was 49% and the “Population Hoechst High Intensity Objects (%)” value (U2OS; [7]) was 48%. For the same molecule, the “Population Membrane Permeable-Phenotype (%)” value (U2OS; [7]) was 4%, the “Population Mitochondria Different-Phenotype (%)” value (U2OS; [7]) was 6% and the “Population Mitotic Cells (%)” value (U2OS; [7]) was 30%. For the same molecule, the “Population Normal (%)” value (U2OS; [7]) was 51%, the “Population Pyknosed Nuclei (%)” value (U2OS; [7]) was 3% and the “Population Tubulin-Different-Phenotype (%)” value (U2OS; [7]) was 14%. The “Total Cell Count” value (U2OS; [7]) was 566, the “Population Apoptotic (%)” value (U2OS; [8]) was 100% and the “Population Fragmented Nuclei (%)” value (U2OS; [8]) was 49%. For the same molecule, the “Population Healthy Nuclei (%)” value (U2OS; [8]) was 47%, the “Population Hoechst High Intensity Objects (%)” value (U2OS; [8]) was 66% and the “Population Membrane Permeable-Phenotype (%)” value (U2OS; [8]) was 3%. The “Population Mitochondria Different-Phenotype (%)” value (U2OS; [8]) was 3%, the “Population Mitotic Cells (%)” value (U2OS; [8]) was 0% and the “Population Normal (%)” value (U2OS; [8]) was 33%. The “Population Pyknosed Nuclei (%)” value (U2OS; [8]) was 2%, the “Population Tubulin-Different-Phenotype (%)” value (U2OS; [8]) was 26% and the “Total Cell Count” value (U2OS; [8]) was 352. The “Population Apoptotic (%)” value (U2OS; [9]) was 25%, the “Population Fragmented Nuclei (%)” value (U2OS; [9]) was 6% and the “Population Healthy Nuclei (%)” value (U2OS; [9]) was 90%. For the same molecule, the “Population Membrane Permeable-Phenotype (%)” value (U2OS; [9]) was 3%, the “Population Mitochondria Different-Phenotype (%)” value (U2OS; [9]) was 5% and the “Population Mitotic Cells (%)” value (U2OS; [9]) was 75%. For the same molecule, the “Population Pyknosed Nuclei (%)” value (U2OS; [9]) was 3%, the “Population Tubulin-Different-Phenotype (%)” value (U2OS; [9]) was 17% and the “Total Cell Count” value (U2OS; [9]) was 245. The “Population Apoptotic (%)” value (U2OS; [10]) was 33%, the “Population Fragmented Nuclei (%)” value (U2OS; [10]) was 14% and the “Population Healthy Nuclei (%)” value (U2OS; [10]) was 83%. The “Population Hoechst High Intensity Objects (%)” value (U2OS; [10]) was 6%, the “Population Membrane Permeable-Phenotype (%)” value (U2OS; [10]) was 4% and the “Population Mitochondria Different-Phenotype (%)” value (U2OS; [10]) was 9%. The “Population Mitotic Cells (%)” value (U2OS; [10]) was 66%, the “Population Normal (%)” value (U2OS; [10]) was 93% and the “Population Pyknosed Nuclei (%)” value (U2OS; [10]) was 2%. The “Population Tubulin-Different-Phenotype (%)” value (U2OS; [10]) was 20%, the “Total Cell Count” value (U2OS; [10]) was 122 and the “Population Apoptotic (%)” value (U2OS; [11]) was 30%. For the same molecule, the “Population Fragmented Nuclei (%)” value (U2OS; [11]) was 38%, the “Population Healthy Nuclei (%)” value (U2OS; [11]) was 57% and the “Population Hoechst High Intensity Objects (%)” value (U2OS; [11]) was 38%. For the same molecule, the “Population Membrane Permeable-Phenotype (%)” value (U2OS; [11]) was 1%, the “Population Mitochondria Different-Phenotype (%)” value (U2OS; [11]) was 10% and the “Population Mitotic Cells (%)” value (U2OS; [11]) was 69%. For the same molecule, the “Population Normal (%)” value (U2OS; [11]) was 61%, the “Population Pyknosed Nuclei (%)” value (U2OS; [11]) was 3% and the “Population Tubulin-Different-Phenotype (%)” value (U2OS; [11]) was 12%. The “Total Cell Count” value (U2OS; [11]) was 653, the “Population Apoptotic (%)” value (U2OS; [12]) was 100% and the “Population Fragmented Nuclei (%)” value (U2OS; [12]) was 44%. For the same molecule, the “Population Healthy Nuclei (%)” value (U2OS; [12]) was 55%, the “Population Hoechst High Intensity Objects (%)” value (U2OS; [12]) was 57% and the “Population Membrane Permeable-Phenotype (%)” value (U2OS; [12]) was 2%. For the same molecule, the “Population Mitochondria Different-Phenotype (%)” value (U2OS; [12]) was 8%, the “Population Mitotic Cells (%)” value (U2OS; [12]) was 0% and the “Population Normal (%)” value (U2OS; [12]) was 42%. The “Population Pyknosed Nuclei (%)” value (U2OS; [12]) was 0%, the “Population Tubulin-Different-Phenotype (%)” value (U2OS; [12]) was 28% and the “Total Cell Count” value (U2OS; [12]) was 411.

Reference: ChEMBL document CHEMBL4689842, “EUbOPEN Chemogenomics Library wave 1” (2021)
